The target in data set [1] is T1, Fatty acid synthase (Homo sapiens, UniProt P49327). Put plainly: Inhibition of human FAS thioster domain preincubated for 30 mins followed by 4-methylumbelliferyl heptanoate substrate addition measured every 5 mins for 60 mins by fluorescence assay.
Target sequence in this assay (P49327 whole entry, the tested form may be a part): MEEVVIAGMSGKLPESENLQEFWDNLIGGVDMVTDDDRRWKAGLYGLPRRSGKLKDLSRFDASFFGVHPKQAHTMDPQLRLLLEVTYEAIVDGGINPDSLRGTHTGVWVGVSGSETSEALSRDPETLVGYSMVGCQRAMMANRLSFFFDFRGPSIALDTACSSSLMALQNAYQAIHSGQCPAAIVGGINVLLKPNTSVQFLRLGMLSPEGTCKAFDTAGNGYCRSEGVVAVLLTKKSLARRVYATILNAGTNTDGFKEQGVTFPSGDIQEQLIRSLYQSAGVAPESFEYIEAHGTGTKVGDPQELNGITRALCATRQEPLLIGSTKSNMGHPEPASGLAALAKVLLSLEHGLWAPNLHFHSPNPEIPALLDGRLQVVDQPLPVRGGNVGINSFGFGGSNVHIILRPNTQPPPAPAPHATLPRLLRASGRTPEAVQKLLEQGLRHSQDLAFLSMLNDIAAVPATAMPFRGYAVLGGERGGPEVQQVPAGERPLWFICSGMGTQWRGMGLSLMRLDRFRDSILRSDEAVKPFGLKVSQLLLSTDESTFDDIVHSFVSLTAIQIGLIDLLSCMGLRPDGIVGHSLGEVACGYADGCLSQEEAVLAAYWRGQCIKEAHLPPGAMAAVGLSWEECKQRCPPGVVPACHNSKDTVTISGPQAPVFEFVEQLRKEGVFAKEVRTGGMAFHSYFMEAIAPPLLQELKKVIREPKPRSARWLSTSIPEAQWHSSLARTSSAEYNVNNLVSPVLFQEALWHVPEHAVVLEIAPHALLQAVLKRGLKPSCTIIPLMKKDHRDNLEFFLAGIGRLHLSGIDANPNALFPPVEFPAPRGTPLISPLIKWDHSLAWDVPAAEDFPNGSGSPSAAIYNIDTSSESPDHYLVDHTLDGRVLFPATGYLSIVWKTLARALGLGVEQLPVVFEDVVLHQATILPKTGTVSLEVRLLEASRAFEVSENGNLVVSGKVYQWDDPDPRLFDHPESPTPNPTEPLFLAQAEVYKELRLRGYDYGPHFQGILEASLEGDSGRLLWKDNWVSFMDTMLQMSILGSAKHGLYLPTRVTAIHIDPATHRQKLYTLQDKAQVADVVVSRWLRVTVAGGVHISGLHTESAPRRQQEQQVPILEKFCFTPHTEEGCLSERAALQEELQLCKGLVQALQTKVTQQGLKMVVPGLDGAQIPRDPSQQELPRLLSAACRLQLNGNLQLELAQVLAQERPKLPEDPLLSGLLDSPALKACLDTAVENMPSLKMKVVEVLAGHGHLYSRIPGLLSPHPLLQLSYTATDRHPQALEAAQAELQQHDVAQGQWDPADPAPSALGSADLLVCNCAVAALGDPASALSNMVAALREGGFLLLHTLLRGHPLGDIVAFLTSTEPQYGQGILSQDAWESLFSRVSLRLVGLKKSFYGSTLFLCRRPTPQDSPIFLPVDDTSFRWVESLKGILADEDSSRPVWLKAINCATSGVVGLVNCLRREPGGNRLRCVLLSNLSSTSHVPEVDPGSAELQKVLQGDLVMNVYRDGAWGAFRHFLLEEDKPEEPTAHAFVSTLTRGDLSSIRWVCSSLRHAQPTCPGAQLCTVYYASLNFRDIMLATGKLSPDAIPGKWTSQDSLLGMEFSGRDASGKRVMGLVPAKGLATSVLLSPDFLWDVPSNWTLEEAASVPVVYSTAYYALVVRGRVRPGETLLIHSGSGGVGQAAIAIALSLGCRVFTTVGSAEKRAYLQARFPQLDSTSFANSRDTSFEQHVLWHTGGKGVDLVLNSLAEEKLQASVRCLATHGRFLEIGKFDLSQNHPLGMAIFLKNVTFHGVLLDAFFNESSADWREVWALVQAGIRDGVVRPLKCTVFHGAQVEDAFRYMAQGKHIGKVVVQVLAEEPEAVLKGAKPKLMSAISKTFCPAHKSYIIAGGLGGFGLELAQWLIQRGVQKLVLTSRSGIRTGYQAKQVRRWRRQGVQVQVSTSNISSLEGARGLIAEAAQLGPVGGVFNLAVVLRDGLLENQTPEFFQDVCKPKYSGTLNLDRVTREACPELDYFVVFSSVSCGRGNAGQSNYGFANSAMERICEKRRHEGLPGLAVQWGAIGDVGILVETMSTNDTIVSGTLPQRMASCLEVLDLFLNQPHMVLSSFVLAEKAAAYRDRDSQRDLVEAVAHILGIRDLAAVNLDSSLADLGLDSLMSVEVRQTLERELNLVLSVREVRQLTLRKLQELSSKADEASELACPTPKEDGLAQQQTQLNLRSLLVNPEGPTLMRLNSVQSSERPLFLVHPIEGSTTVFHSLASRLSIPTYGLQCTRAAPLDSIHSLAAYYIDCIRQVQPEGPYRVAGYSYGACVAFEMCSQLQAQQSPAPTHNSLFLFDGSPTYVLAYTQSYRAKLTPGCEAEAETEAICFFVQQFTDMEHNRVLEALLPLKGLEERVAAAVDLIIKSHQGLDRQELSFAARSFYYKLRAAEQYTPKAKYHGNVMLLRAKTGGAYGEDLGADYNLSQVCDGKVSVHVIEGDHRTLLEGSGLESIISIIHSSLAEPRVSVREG
Data set [2] is described as follows: Half life in DMEM medium at 5 uM in absence of 5% FBS by HPLC method. It counts as physicochemical. In short, it runs like this: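 Compound diluted from DMSO stock to 5 µM final in DMEM (pH 7.5) and held at 37 °C under 5% CO2. Aliquots taken at intervals and quenched with pH 2.0 phosphate buffer. Remaining β-lactone quantified by C18 HPLC integration against initial compound. Run in triplicate.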

Data set [3] is described as follows: Half life in DMEM medium at 5 uM in presence of 5% FBS by HPLC method. It counts as physicochemical. The settings on record: cattle. The essentials: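 Compound at 5 µM final in DMEM with 5% FBS at 37 °C, 5% CO2. Aliquots quenched with pH 2.0 phosphate buffer plus acetonitrile and vortexed to precipitate serum protein. Clear supernatant analysed by C18 HPLC as % β-lactone remaining versus initial. Triplicate.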

Data set [4] deals with T2, Proteasome Macropain subunit MB1 (Homo sapiens, UniProt P28074).
T2 sequence (P28074 whole entry): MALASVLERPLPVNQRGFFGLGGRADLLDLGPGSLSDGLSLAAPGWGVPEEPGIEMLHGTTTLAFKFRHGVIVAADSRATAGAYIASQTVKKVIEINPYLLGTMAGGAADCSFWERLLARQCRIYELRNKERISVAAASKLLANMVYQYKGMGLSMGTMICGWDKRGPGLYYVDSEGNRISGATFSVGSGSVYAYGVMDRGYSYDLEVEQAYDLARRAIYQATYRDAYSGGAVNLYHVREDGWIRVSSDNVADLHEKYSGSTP
Put plainly: Inhibition of chymotrypsin-like activity of 20S proteasome in human red blood cells pretreated for 20 mins followed by Suc-Leu-Leu-Val-Tyr-AMC substrate addition by fluorescence assay. In kind it is cell-based. The essentials:
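20S proteasome (50 ng) from human erythrocytes, preincubated 20 min at 37 °C in 20 mM Tris pH 7.5 with inhibitor series. AMC substrate then added: 10 µM Suc-LLVY for chymotrypsin-like, 20 µM Boc-LRR for trypsin-like, 20 µM Z-LLE for caspase-like. Hydrolysis followed at 360/460 nm for 600 s; the linear rate was fitted to a four-parameter curve for IC50. Triplicate.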

The target of data set [5] is T1, Fatty acid synthase. Put plainly: Inhibition of FAS thioster domain (unknown origin). The essentials:
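Human FAS-TE (500 nM) in 100 mM Tris-HCl, 50 mM NaCl, pH 7.4, preincubated 30 min at 37 °C with compound (0.32–100 µM and/or 0.08–10 µM final, DMSO). Reaction started with 4-methylumbelliferyl heptanoate. Fluorescence (350/450 nm) read every 5 min for 60 min, substrate-only background. IC50 by four-parameter fit; triplicate.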
Target sequence in this assay (P49327 whole entry, the tested form may be a part): as the sequence (P49327 whole entry, the tested form may be a part) above

For the next data set, the system named is HeLa. Nature of the data set: Cytotoxicity against human HeLa cells assessed as reduction in cell viability after 24 hrs by MTT assay. It counts as functional, cell-based. In short, it runs like this: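 HeLa cells grown in DMEM with 10% FBS were seeded at 5000/well and left overnight. MTT was then added for 4 h, the formazan dissolved in DMSO and A570 read. IC50 came from dose-response curves; mean ± SEM of three independent experiments.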

Data set [6] deals with T1, Fatty acid synthase. Put plainly: Competitive inhibition of human FAS thioster domain in MCF cells preincubated for 30 mins followed by TAMRA-N3 labelled (S)-4-ethynylbenzyl 2-((S)-2-(benzyloxycarbonylamino)-6-((2R,3S)-3-hexyl-4-oxooxetane-2-carboxamido)hexanamido)propanoate probe addition after 30 mins […]. It counts as cell-based. In short, it runs like this: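 MCF-7 cells at 80–90% confluency in serum-free medium, pre-incubated 30 min at 37 °C with competitor (10 → 100 µM, 1–10-fold excess over probe; DMSO ≤0.1%). Alkyne probe then added at 10 µM final for 30 min. Cells lysed in NP-40/deoxycholate, protein normalized by BCA, clicked to TAMRA-N3 (CuSO4/TCEP/TBTA, 1–1.5 h RT), resolved by SDS-PAGE, read by in-gel fluorescence.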
Target sequence in this assay (P49327 whole entry, looked up, the tested form may be a part): as the sequence (P49327 whole entry, the tested form may be a part) above

Data on twelve molecules can be found in ChEMBL document CHEMBL4020701, “A strategy for dual inhibition of the proteasome and fatty acid synthase with belactosin C-orlistat hybrids” (Bioorg Med Chem, 2017).

pIC50: −log10 of the molar value. Bounds are passed on as bounds.

Turning to `CCCCCC[C@]1(C)C(=O)O[C@H]1C(=O)NCCCC[C@H](NC(=O)[C@H](C)NC(=O)OCc1ccccc1)C(=O)OCc1ccccc1`, at Fatty acid synthase [1], the pIC50 is 5.58. The t1/2 in data set [2] worked out at 70 min; in data set [3], 120 min.
On to `CCCCCC[C@@H]1C(=O)O[C@H]1C(=O)NCCCC[C@@H]1NC(=O)N([C@@H](C)C(=O)OCc2ccccc2)C1=O`, for which the figures for the negative-log IC50 (pIC50) (in data set [4]; on Fatty acid synthase [1]) were 6.29 and 5.26, respectively.
`CC(C)C[C@@H]1C(=O)O[C@H]1C(=O)NCCC[C@H](NC(=O)[C@H](C)NC(=O)OCc1ccccc1)C(=O)OCc1ccccc1`: on Fatty acid synthase [5], the negative-log IC50 (pIC50) was 5.40 to 6.80.
The molecule `CCCCCC[C@@]1(C)C(=O)O[C@@H]1C(=O)NCCCC[C@H](NC(=O)[C@H](C)NC(=O)OCc1ccccc1)C(=O)OCc1ccccc1` had a pIC50 at Fatty acid synthase [1] of 5.51.
With `CCCCCC[C@@H]1C(=O)O[C@H]1C(=O)NCCCC[C@H](NC(=O)OCc1ccccc1)C(=O)N[C@@H](C)C(=O)OCc1ccccc1`, the figures for the pIC50 (in data set [4]; on Fatty acid synthase [1]; in the data set with HeLa) were 6.43, 5.82 and 4.34, respectively. The t1/2 is given as 20 min in data set [2] and < 3 min in data set [3]. Besides, on Fatty acid synthase [6], the inhibition entry is “Dose-dependent effect”.
At Fatty acid synthase [1], `CCCCCC[C@@H]1C(=O)O[C@H]1C(=O)NCCCC[C@H](NC(=O)[C@H](C)NC(=O)c1ccc(Br)cc1)C(=O)OCc1ccccc1` gave a pIC50 of 5.32.
For `CCCCCC[C@@H]1C(=O)O[C@H]1C(=O)NCCC[C@H](NC(=O)[C@H](C)NC(=O)OCc1ccccc1)C(=O)OCc1ccccc1`, the pIC50 in data set [4] is 6.15; at Fatty acid synthase [1], 5.36; on Fatty acid synthase [5], 5.40 to 6.80.
For the molecule `CCCCCCCCCCC[C@@H](C[C@@H]1OC(=O)[C@H]1CCCCCC)OC(=O)[C@H](CC(C)C)NC=O` [ORLISTAT], the pIC50 in data set [4] was < 4.00.
As for `CCCCCC[C@@]1(C)C(=O)O[C@H]1C(=O)NCCCC[C@H](NC(=O)[C@H](C)NC(=O)OCc1ccccc1)C(=O)OCc1ccccc1`, the negative logarithm of the IC50 (pIC50) on Fatty acid synthase [1] was 5.92.
Regarding `CCCCCC[C@H]1C(=O)O[C@@H]1C(=O)NCCCC[C@H](NC(=O)OCc1ccccc1)C(=O)N[C@@H](C)C(=O)OCc1ccccc1`, the negative-log IC50 (pIC50) in data set [4] is 5.57; on Fatty acid synthase [1], 4.90.
In the case of `C#Cc1ccc(COC(=O)[C@H](C)NC(=O)[C@H](CCCCNC(=O)[C@@H]2OC(=O)[C@H]2CCCCCC)NC(=O)OCc2ccccc2)cc1`, the pIC50 in data set [4] was 6.59; against Fatty acid synthase [1], 5.40.
On Fatty acid synthase [5], `CCC[C@@H]1C(=O)O[C@H]1C(=O)NCCC[C@H](NC(=O)[C@H](C)NC(=O)OCc1ccccc1)C(=O)OCc1ccccc1` showed a negative logarithm of the IC50 (pIC50) of 5.40 to 6.80.
